Test results from ChEMBL document CHEMBL4152234, “Aminobenzothiazole derivatives stabilize the thermolabile p53 cancer mutant Y220C and show anticancer activity in p53-Y220C cell lines” (Eur J Med Chem, 2018).
The source made the active and inactive calls. The rule behind the calls is not given here.

Key:
[1] = tested on: Cellular tumor antigen p53 (Homo sapiens), P04637 [Y220C]; assay: Activation of p53 Y220C mutant in human NUGC3 cells assessed as change in TNF mRNA level at 60 uM after 18 hrs by RT-PCR method relative to control; format: cell-based
In short: (§1)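 p53 signalling qPCR array covering 84 p53 pathway genes. Cells were exposed for 18 h, and compound and control wells both held 0.5% DMSO. Total RNA was extracted and purified. Fold-changes were calculated by the ΔΔCt method against the untreated sample, with β2-microglobulin (B2M) as the housekeeping gene. Each cell line was run in two independent biological replicates.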

[2] = tested on: Cellular tumor antigen p53 (Homo sapiens), P04637 [Y220C]; assay: Activation of p53 Y220C mutant in human NUGC3 cells assessed as change in TP53AIP1 mRNA level at 60 uM after 18 hrs by RT-PCR method relative to control; format: cell-based; in short: as §1
[3] = tested on: Cellular tumor antigen p53 (Homo sapiens), P04637 [Y220C]; assay: Activation of p53 Y220C mutant in human NUGC3 cells assessed as change in E2F1 mRNA level at 60 uM after 18 hrs by RT-PCR method relative to control; format: cell-based
In short: (§2)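 p53 signalling qPCR array covering 84 genes. Cells were exposed for 18 h, with 0.5% DMSO in both compound and control samples. Total RNA was extracted and purified. Fold-changes were calculated by ΔΔCt using β2-microglobulin (B2M) as the housekeeping gene. Two independent biological replicates were run per cell line.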

[4] = tested on: Cellular tumor antigen p53 (Homo sapiens), P04637 [Y220C]; assay: Activation of p53 Y220C mutant in human NUGC3 cells assessed as change in GML mRNA level at 60 uM after 18 hrs by RT-PCR method relative to control; format: cell-based; in short: as §2
[5] = tested on: Cellular tumor antigen p53 (Homo sapiens), P04637 [Y220C]; assay: Activation of p53 Y220C mutant in human NUGC3 cells assessed as change in PPM1D mRNA level at 60 uM after 18 hrs by RT-PCR method relative to control; format: cell-based; in short: as §1
[6] = tested on: Cellular tumor antigen p53 (Homo sapiens), P04637 [Y220C]; assay: Activation of p53 Y220C mutant in human NUGC3 cells assessed as change in MLH1 mRNA level at 60 uM after 18 hrs by RT-PCR method relative to control; format: cell-based; in short: as §1
[7] = tested on: Cellular tumor antigen p53 (Homo sapiens), P04637 [Y220C]; assay: Activation of p53 Y220C mutant in human NUGC3 cells assessed as change in MDM4 mRNA level at 60 uM after 18 hrs by RT-PCR method relative to control; format: cell-based; in short: as §1
[8] = tested on: Cellular tumor antigen p53 (Homo sapiens), P04637 [Y220C]; assay: Activation of p53 Y220C mutant in human NUGC3 cells assessed as change in BCL2A1 mRNA level at 60 uM after 18 hrs by RT-PCR method relative to control; format: cell-based; in short: as §2
[9] = tested on: Cellular tumor antigen p53 (Homo sapiens), P04637 [Y220C]; assay: Activation of p53 Y220C mutant in human NUGC3 cells assessed as change in MCL1 mRNA level at 60 uM after 18 hrs by RT-PCR method relative to control; format: cell-based; in short: as §1
[10] = tested on: Cellular tumor antigen p53 (Homo sapiens), P04637 [Y220C]; assay: Activation of p53 Y220C mutant in human NUGC3 cells assessed as change in CDK4 mRNA level at 60 uM after 18 hrs by RT-PCR method relative to control; format: cell-based; in short: as §2
[11] = tested on: Cellular tumor antigen p53 (Homo sapiens), P04637 [Y220C]; assay: Activation of p53 Y220C mutant in human NUGC3 cells assessed as change in BRCA2 mRNA level at 60 uM after 18 hrs by RT-PCR method relative to control; format: cell-based; in short: as §2
[12] = tested on: Cellular tumor antigen p53 (Homo sapiens), P04637 [Y220C]; assay: Activation of p53 Y220C mutant in human NUGC3 cells assessed as change in JUN mRNA level at 60 uM after 18 hrs by RT-PCR method relative to control; format: cell-based; in short: as §1
[13] = target: T1, Cellular tumor antigen p53 (Homo sapiens, UniProt P04637); assay: Activation of p53 in human NUGC4 cells assessed as change in TNF mRNA level at 60 uM after 18 hrs by RT-PCR method relative to control; format: cell-based; conditions: read-out: FC
[14] = target: T1, Cellular tumor antigen p53; assay: Activation of p53 in human NUGC4 cells assessed as change in RPRM mRNA level at 60 uM after 18 hrs by RT-PCR method relative to control; format: cell-based; conditions: read-out: FC
[15] = target: T1, Cellular tumor antigen p53; assay: Activation of p53 in human NUGC4 cells assessed as change in MDM2 mRNA level at 60 uM after 18 hrs by RT-PCR method relative to control; format: cell-based; conditions: read-out: FC
In short: (§3)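 p53 signaling qPCR array of 84 p53-pathway genes. Cells were treated in 6-well plates for 18 h with 0.5% DMSO in compound and control samples. Total RNA was extracted and fold-changes were obtained by the ΔΔCt method against untreated control, with β2-microglobulin (B2M) as housekeeping gene. Two independent biological replicates per cell line.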

[16] = target: T1, Cellular tumor antigen p53; assay: Activation of p53 in human NUGC4 cells assessed as change in GADD45A mRNA level at 60 uM after 18 hrs by RT-PCR method relative to control; format: cell-based; conditions: read-out: FC; in short: as §3
[17] = target: T1, Cellular tumor antigen p53; assay: Activation of p53 in human NUGC4 cells assessed as change in PCNA mRNA level at 60 uM after 18 hrs by RT-PCR method relative to control; format: cell-based; conditions: read-out: FC
[18] = target: T1, Cellular tumor antigen p53; assay: Activation of p53 in human NUGC4 cells assessed as change in MDM4 mRNA level at 60 uM after 18 hrs by RT-PCR method relative to control; format: cell-based; conditions: read-out: FC; in short: as §3
[19] = target: T1, Cellular tumor antigen p53; assay: Activation of p53 in human NUGC4 cells assessed as change in RELA mRNA level at 60 uM after 18 hrs by RT-PCR method relative to control; format: cell-based; conditions: read-out: FC
[20] = target: T1, Cellular tumor antigen p53; assay: Activation of p53 in human NUGC4 cells assessed as change in BCL2 mRNA level at 60 uM after 18 hrs by RT-PCR method relative to control; format: cell-based; conditions: read-out: FC; in short: as §1
[21] = target: T1, Cellular tumor antigen p53; assay: Activation of p53 in human NUGC4 cells assessed as change in BIRC5 mRNA level at 60 uM after 18 hrs by RT-PCR method relative to control; format: cell-based; conditions: read-out: FC; in short: as §1
[22] = target: T1, Cellular tumor antigen p53; assay: Activation of p53 in human NUGC4 cells assessed as change in SIRT1 mRNA level at 60 uM after 18 hrs by RT-PCR method relative to control; format: cell-based; conditions: read-out: FC
[23] = target: T1, Cellular tumor antigen p53; assay: Activation of p53 in human NUGC4 cells assessed as change in TRAF2 mRNA level at 60 uM after 18 hrs by RT-PCR method relative to control; format: cell-based; conditions: read-out: FC
[24] = target: T1, Cellular tumor antigen p53; assay: Activation of p53 in human NUGC4 cells assessed as change in CDK1 mRNA level at 60 uM after 18 hrs by RT-PCR method relative to control; format: cell-based; conditions: read-out: FC; in short: as §3
[25] = target: T1, Cellular tumor antigen p53; assay: Activation of p53 in human NUGC4 cells assessed as change in EGR1 mRNA level at 60 uM after 18 hrs by RT-PCR method relative to control; format: cell-based; conditions: read-out: FC; in short: as §3
[26] = tested on: Cellular tumor antigen p53 (Homo sapiens), P04637 [Y220C]; assay: Activation of p53 Y220C mutant in human HuH7 cells assessed as increase in NOXA mRNA level at 30 uM after 18 hrs by RT-PCR method; format: cell-based
In short: (§4)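 Real-time PCR. Cells were treated for 18 h, with 0.5% DMSO in both compound and control samples. Relative mRNA levels were quantified by the ΔΔCt method as fold-change against the untreated sample. Each sample was measured in triplicate, and data are given as mean ± SEM with an unpaired t-test.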

[27] = tested on: Cellular tumor antigen p53 (Homo sapiens), P04637 [Y220C]; assay: Activation of p53 Y220C mutant in human HuH7 cells assessed as increase in Bax mRNA level at 30 uM after 18 hrs by RT-PCR method; format: cell-based; in short: as §4
Huh-7 = assay: Upregulation of p21 mRNA level in p53 Y220C mutant knockout human HuH7 cells at 30 uM after 18 hrs by RT-PCR method; format: functional, cell-based

- fold change (FC) [1]: 5.6
- fold change (FC) [2]: 1.5
- fold change (FC) [3]: 1
- fold change (FC) [4]: 3.1
- fold change (FC) [5]: 0.9
- fold change (FC) [6]: 5.4
- fold change (FC) [7]: 1.3
- fold change (FC) [8]: 3.9
- fold change (FC) [9]: 1.7
- fold change (FC) [10]: 1.3
- fold change (FC) [11]: 0.9
- fold change (FC) [12]: 0.9
- fold induction at 60 µM [13]: 1.1
- fold induction at 60 µM [14]: 7.9
- fold induction at 60 µM [15]: 0.8
- fold induction at 60 µM [16]: 1.7
- fold induction at 60 µM [17]: 0.6
- fold induction at 60 µM [18]: 0.9
- fold induction at 60 µM [19]: 0.8
- fold induction at 60 µM [20]: 1.2
- fold induction at 60 µM [21]: 0.6
- fold induction at 60 µM [22]: 0.9
- fold induction at 60 µM [23]: 0.8
- fold induction at 60 µM [24]: 0.8
- fold induction at 60 µM [25]: 0.7
- Activity [26]: Active
- Activity [27]: Active
SMILES: CCNC(=O)c1c(O)c(I)c(-n2cccc2)c2sc(N(CC)CC)nc12
- Activity (Huh-7): inactive
